Measurements taken from article PMC4449736 (Science translational medicine, 2015).
Where a name gives a salt, the structure may show the parent alone.

How the values were obtained:
HIV = settings: TDF alone, injection drug users; cited from earlier work
[1] = test system: single-cycle recombinant viruses with the integrase-coding regions of FG95 mutants; assay: Susceptibility of single-cycle SIV recombinant viruses to GSK744 in TZM-bl cells; format: cell-based; settings: Table S2
UGT1A1, UGT1A9 = settings: hepatic glucuronidation pathway; cited from earlier work
[2] = human studies, data limited; cited from earlier work
[3] = Plasma PK of GSK744 in Depo-Provera-treated female rhesus macaques; format: in vivo
Summary of the method: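 Female Indian rhesus macaques received 30 mg Depo-Provera IM on weeks -3 and 2 and monthly IM injections of long-acting test compound (8 treated, 4 controls), with three intravaginal SHIV162P3 challenges. Plasma drug levels were followed per animal and expressed as multiples of PAIC90. Plasma SHIV RNA was tracked weekly for 24 weeks by real-time RT-PCR (sensitivity 40 copies/mL) to time first vRNA detection.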

[4] = format: in vivo, rhesus macaques (Macaca mulatta)
[5] = oral GSK744, humans; cited from earlier work
[6] = test system: simian-human immunodeficiency virus (SHIV); settings: cited from earlier work

Compound | reduced HIV infection (HIV) | viral susceptibility to GSK744 ([1]; integrase E198G mutation (FG95, week 20)) | susceptibility to GSK744 in vitro ([1]; integrase P142S, I210V mutations (FG95, week 11)) | metabolizing enzymes (UGT1A1, UGT1A9) | relative mucosal tissue penetration [2] | plasma GSK744 concentration at first vRNA detection relative to PAIC90 ([3]; macaque FG95) | plasma GSK744 concentration at the time of challenges relative to PAIC90 ([3]; macaque FG95, three challenges) | plasma GSK744 concentration at first vRNA detection relative to PAIC90 ([3]; macaque FM26) | plasma GSK744 concentration at the time of challenges relative to PAIC90 ([3]; macaque FM26, three challenges) | mean cervical T:P ratio ([4]; Depo-Provera-treated female macaques, 50 mg/kg GSK744 LA) | GSK744 concentrations lower on average in cervical tissues than rectal tissues ([4]; Depo-Provera-treated female macaques, 50 mg/kg GSK744 LA monthly) | mean T:P ratio in unwashed rectal tissues ([4]; Depo-Provera-treated female macaques, 50 mg/kg GSK744 LA, no saline rinse) | Kp ([4]; female, Indian, rhesus monkey, cervical tissue / plasma, intramuscular, 50 mg/kg) | apparent terminal half-life (t1/2) [5] | protection ([6]; GSK744 plasma concentrations >3x PAIC90) | efficacy ([6]; GSK744 plasma concentrations ≥1x PAIC90)
CC(C)OC(=O)OCOP(=O)(CO[C@H](C)Cn1cnc2c(N)ncnc21)OCOC(=O)OC(C)C [TDF, tenofovir disoproxil fumarate] | 49% |  |  |  |  |  |  |  |  |  |  |  |  |  |  | 
C[C@H]1CO[C@@H]2Cn3cc(C(=O)NCc4ccc(F)cc4F)c(=O)c(O)c3C(=O)N12 [GSK744] |  | did not decrease viral susceptibility | did not decrease susceptibility | primarily by UGT1A1, with some involvement from UGT1A9 | penetrates cervical tissue slightly more efficiently than rectal tissue | < 1 x PAIC90 | 13.3–18.4 x PAIC90 | ≈ 2.2 x PAIC90 | 12.4–18.1 X PAIC90 | 0.09 (range: below detection to 0.20) | 5 fold | 0.37 (range: 0.15 to 1.13) | ~0.1 | approximately 40 hours | 100% | 97%
